From paper PMC10568961 (Research in Pharmaceutical Sciences, 2023)
≈ marks a conversion by molar mass, not a printed value. Where two headings read alike, the source gives them in different places. Marks after values point to notes of the source that are not given here. Each block holds one compound with its values, some of them ahead of it.

What was measured:
[1] = test system: A549 (human lung carcinoma) cells; assay: Trypan blue dye exclusion assay, A549 cells; type: cell-based
Outline: (§1)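 Cells were seeded at 5,000/well for 24 h: MRC-5 in EMEM and A549 in F-12K, each with 10% FBS. They were then given test compound (50, 100, 150 μg/mL), cisplatin (0.5, 1, 2 μg/mL) or 0.5% DMSO control for 24–72 h at 37 °C, 5% CO2. After trypsinisation, viable cells were counted by trypan blue exclusion on a hemocytometer (quadruplicate wells). IC50 came from growth curves. At least three repeats.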

A549 cells [2] = assay: Matrigel invasion assay; type: cell-based, human
Outline: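 Matrigel was diluted in cold serum-free medium and gelled overnight at 37 °C in Transwell upper chambers. A549 cells were added in serum-free medium with test compound (0–150 μg/mL) or cisplatin (1 μg/mL), with 10% FBS below as chemoattractant, for 24 and 48 h at 37 °C. Invaded cells were fixed (3.7% paraformaldehyde, methanol), stained with crystal violet and counted in five fields. % invasion was set against uncoated membrane. Three repeats.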

[3] = test system: MRC-5 (human lung fibroblast) cells; assay: MTS cell viability assay, MRC-5 cells; type: cell-based
[4] = test system: MRC-5 (human lung fibroblast) cells; assay: Trypan blue dye exclusion assay, MRC-5 cells; type: cell-based
Outline: as §1

A549 cells [5] = assay: Scratch assay of cell migration; type: cell-based, human
Outline: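 A549 monolayers were grown to 90–100% confluence in 24 h, scratched with a pipette tip and washed with PBS; initial gap width was measured at ×400. Cells were then kept in serum-free medium with test compound (0–150 μg/mL) or cisplatin (1 μg/mL) at 37 °C, 5% CO2. Gap widths were read by phase-contrast at each time point to 72 h, giving % wound closure. Three repeats.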

[6] = MTS cell viability assay, MRC-5 cells; type: cell-based, human; details: human, MRC-5 lung fibroblast cells
[7] = test system: A549 (human lung carcinoma) cells; assay: MTS cell viability assay, A549 cells; type: cell-based; details: for viability at 50 µg/mL / viability at 100 µg/mL / viability at 150 µg/mL: read-out: Cell viability (%)

SMILES: N.N.[Cl][Pt][Cl] [DDP, cis-diamminedichloroplatinum II]
Number of cells ([1]; A549, 0.5 μg/mL, 24 h): 14,000± 310^a,b
Number of cells ([1]; A549, 0.5 μg/mL, 48 h): 14,050 ± 523^a,b
Number of cells ([1]; A549, 0.5 μg/mL, 72 h): 16,666 ± 420^b
Number of cells ([1]; A549, 1 μg/mL, 24 h): 11,250± 545^a,b
Number of cells ([1]; A549, 1 μg/mL, 48 h): 11,616 ± 590^a,b
Number of cells ([1]; A549, 1 μg/mL, 72 h): 12,833 ± 564^a,b
Number of cells ([1]; A549, 2 μg/mL, 24 h): 8,583± 589^a,b
Number of cells ([1]; A549, 2 μg/mL, 48 h): 9,833 ± 650^a,b
Number of cells ([1]; A549, 2 μg/mL, 72 h): 8,983 ± 310^a,b
Invasion (%) (A549 cells [2]; A549, 0.5 μg/mL, 24 h): 29.01 ± 4.99^a,b %
Invasion (%) (A549 cells [2]; A549, 0.5 μg/mL, 48 h): 18.62 ± 3.11^a,b %
Invasion (%) (A549 cells [2]; A549, 1 μg/mL, 24 h): 26.12 ± 4.22^a,b %
Invasion (%) (A549 cells [2]; A549, 1 μg/mL, 48 h): 16.13 ± 2.66^a,b %
Invasion (%) (A549 cells [2]; A549, 2 μg/mL, 24 h): 20.91 ± 2.05^a,b %
Invasion (%) (A549 cells [2]; A549, 2 μg/mL, 48 h): 14.42 ± 1.57^a,b %
IC50 values, MRC-5 cells ([3]; MTS assay, 72-h): > 2 mg/L
Number of cells ([4]; MRC-5, 0.5 μg/mL, 24 h): 13,900 ± 302^b
Number of cells ([4]; MRC-5, 0.5 μg/mL, 48 h): 15,666 ± 418^a,b
Number of cells ([4]; MRC-5, 0.5 μg/mL, 72 h): 21,100 ± 488^a,b
Number of cells ([4]; MRC-5, 1 μg/mL, 24 h): 13,516 ± 414
Number of cells ([4]; MRC-5, 1 μg/mL, 48 h): 15,400 ± 347^a,b
Number of cells ([4]; MRC-5, 1 μg/mL, 72 h): 20,500 ± 465^a,b
Number of cells ([4]; MRC-5, 2 μg/mL, 24 h): 12,933 ± 396^a
Number of cells ([4]; MRC-5, 2 μg/mL, 48 h): 14,933 ± 292^b
Number of cells ([4]; MRC-5, 2 μg/mL, 72 h): 19,666 ± 389^a,b
Gap closure (%) (A549 cells [5]; A549, 0.5 μg/mL, 0 h): 0%
Gap closure (%) (A549 cells [5]; A549, 0.5 μg/mL, 24 h): 3.09 ± 0.25^a,b %
Gap closure (%) (A549 cells [5]; A549, 0.5 μg/mL, 48 h): 4.36 ± 0.60^a %
Gap closure (%) (A549 cells [5]; A549, 0.5 μg/mL, 72 h): 4.77 ± 0.19^a %
Gap closure (%) (A549 cells [5]; A549, 1 μg/mL, 0 h): 0%
Gap closure (%) (A549 cells [5]; A549, 1 μg/mL, 24 h): 2.52 ± 0.16^a,b %
Gap closure (%) (A549 cells [5]; A549, 1 μg/mL, 48 h): 3.18 ± 0.04^a,b %
Gap closure (%) (A549 cells [5]; A549, 1 μg/mL, 72 h): 3.55 ± 0.42^a %
Gap closure (%) (A549 cells [5]; A549, 2 μg/mL, 0 h): 0%
Gap closure (%) (A549 cells [5]; A549, 2 μg/mL, 24 h): 2.38 ± 0.06^a,b %
Gap closure (%) (A549 cells [5]; A549, 2 μg/mL, 48 h): 2.92 ± 0.04^a,b %
Gap closure (%) (A549 cells [5]; A549, 2 μg/mL, 72 h): 3.53 ± 0.16^a,b %

IC50 ([1]; Homo sapiens, A549, 72 h, read-out: IC50 values, A549 cells): 97.7 ± 4.23 mg/L (≈ 160 µM)
IC50 ([7]; A549, 72 h, read-out: IC50 values, A549 cells): 106 ± 3.52 mg/L (≈ 175 µM)
SMILES: COc1ccc(-c2cc(=O)c3c(O)cc(O[C@@H]4O[C@H](CO[C@@H]5O[C@@H](C)[C@H](O)[C@@H](O)[C@H]5O)[C@@H](O)[C@H](O)[C@H]4O)cc3o2)cc1O [Diosmin, diosmin]
Number of cells ([1]; A549, 50 μg/mL, 24 h): 13,333± 444^a,b
Number of cells ([1]; A549, 50 μg/mL, 48 h): 18,333 ± 510^b
Number of cells ([1]; A549, 50 μg/mL, 72 h): 26,250 ± 392^a,b
Number of cells ([1]; A549, 100 μg/mL, 24 h): 10,833± 487^a,b
Number of cells ([1]; A549, 100 μg/mL, 48 h): 13,750 ± 538^a,b
Number of cells ([1]; A549, 100 μg/mL, 72 h): 18,750 ± 426^a,b
Number of cells ([1]; A549, 150 μg/mL, 24 h): 6,666± 539^a,b
Number of cells ([1]; A549, 150 μg/mL, 48 h): 8,750 ± 572^a,b
Number of cells ([1]; A549, 150 μg/mL, 72 h): 11,250 ± 559^a,b
Invasion (%) (A549 cells [2]; A549, 50 μg/mL, 24 h): 43.51 ± 2.39^a,b %
Invasion (%) (A549 cells [2]; A549, 50 μg/mL, 48 h): 38.05 ± 5.14^a,b %
Invasion (%) (A549 cells [2]; A549, 100 μg/mL, 24 h): 38.60 ± 3.31^a,b %
Invasion (%) (A549 cells [2]; A549, 100 μg/mL, 48 h): 31.39 ± 2.71^a,b %
Invasion (%) (A549 cells [2]; A549, 150 μg/mL, 24 h): 34.79 ± 3.59^a,b %
Invasion (%) (A549 cells [2]; A549, 150 μg/mL, 48 h): 27.60 ± 1.62^a,b %
Invasion (%) (A549 cells [2]; A549, 150 μg/mL, 48 h, listed as diosmin): 27.60 ± 1.62%
IC50 ([3]; Homo sapiens, MRC5, 72 h, read-out: IC50 values, MRC-5 cells): 150 ± 6.32 mg/L (≈ 246 µM)
viability at 24 h, 50 μg/mL [6]: 80.9 ± 8.46%
viability at 24 h, 100 μg/mL [6]: 54.7 ± 7.45%
viability at 24 h, 150 μg/mL [6]: 44.9 ± 5.58%
viability at 48 h, 50 μg/mL [6]: 78 ± 9.3%
viability at 48 h, 100 μg/mL [6]: 53.9 ± 9.19%
viability at 48 h, 150 μg/mL [6]: 47.5 ± 2.05%
viability at 72 h, 50 μg/mL [6]: 86.7 ± 1.38%
viability at 72 h, 100 μg/mL [6]: 71 ± 9.54%
viability at 72 h, 150 μg/mL [6]: 49.9 ± 8.02%
IC50 ([4]; Homo sapiens, MRC5, 72 h, read-out: IC50 value, MRC-5 cells): > 150 mg/L
Number of cells ([4]; MRC-5, 50 μg/mL, 24 h): 11,666± 387^a,b
Number of cells ([4]; MRC-5, 50 μg/mL, 48 h): 14,583 ± 489^b
Number of cells ([4]; MRC-5, 50 μg/mL, 72 h): 19,583 ± 405^a,b
Number of cells ([4]; MRC-5, 100 μg/mL, 24 h): 9,583 ± 463^a,b
Number of cells ([4]; MRC-5, 100 μg/mL, 48 h): 12,083 ± 723^a
Number of cells ([4]; MRC-5, 100 μg/mL, 72 h): 17,500 ± 456^a,b
Number of cells ([4]; MRC-5, 150 μg/mL, 24 h): 6,666± 709^a,b
Number of cells ([4]; MRC-5, 150 μg/mL, 48 h): 10,000 ± 630^a,b
Number of cells ([4]; MRC-5, 150 μg/mL, 72 h): 15,833 ± 544^a,b
viability at 50 µg/mL ([7]; A549, 24 h): 72.3 ± 3.23%
viability at 100 µg/mL ([7]; A549, 24 h): 61.6 ± 4.07%
viability at 150 µg/mL ([7]; A549, 24 h): 45.6 ± 4.59%
viability at 50 µg/mL ([7]; A549, 48 h): 71.1 ± 1.37%
viability at 100 µg/mL ([7]; A549, 48 h): 57.6 ± 5.15%
viability at 150 µg/mL ([7]; A549, 48 h): 47.3 ± 6.78%
viability at 50 µg/mL ([7]; A549, 72 h): 54.9 ± 3.43%
viability at 100 µg/mL ([7]; A549, 72 h): 50.7 ± 1.19%
viability at 150 µg/mL ([7]; A549, 72 h): 35.6 ± 5.95%
Gap closure (%) (A549 cells [5]; A549, 50 μg/mL, 0 h): 0%
Gap closure (%) (A549 cells [5]; A549, 50 μg/mL, 24 h): 4.88 ± 0.82^a %
Gap closure (%) (A549 cells [5]; A549, 50 μg/mL, 48 h): 7.58 ± 1.07^a,b %
Gap closure (%) (A549 cells [5]; A549, 50 μg/mL, 72 h): 10.82 ± 1.10^b %
Gap closure (%) (A549 cells [5]; A549, 100 μg/mL, 0 h): 0%
Gap closure (%) (A549 cells [5]; A549, 100 μg/mL, 24 h): 3.97 ± 0.26^a %
Gap closure (%) (A549 cells [5]; A549, 100 μg/mL, 48 h): 6.08 ± 0.87^a %
Gap closure (%) (A549 cells [5]; A549, 100 μg/mL, 72 h): 8.24 ± 0.67^a,b %
Gap closure (%) (A549 cells [5]; A549, 150 μg/mL, 0 h): 0%
Gap closure (%) (A549 cells [5]; A549, 150 μg/mL, 24 h): 3.32 ± 0.19^a,b %
Gap closure (%) (A549 cells [5]; A549, 150 μg/mL, 48 h): 5.32 ± 0.64^a %
Gap closure (%) (A549 cells [5]; A549, 150 μg/mL, 72 h): 6.84 ± 0.55^a,b %
